Bioassay records deposited in PubChem BioAssay by several laboratories.
In the library only some 2% were active in any assay of this set; here they are far more common.
HCV NS3 hel inh = blocks Hepatitis C virus NS3 helicase unwinding; 290,000 tested, 0.56% active; NS3 helicase DNA unwinding, Cy5 molecular beacon fluorescence; AID 1800; inhibition, % at 10.9 µM;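 active = inhibition above the mean of all tested compounds plus 3 SD, set per campaign, cut at about 35% in these data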
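System: NS3 helicase fragment of HCV / Schedule: 1 h at 25 °C / Control set: DMSO alone as 0% and 110 µM thioflavine S as 100% / Reagent: Cy5/quencher beacon DNA duplex and ATP to start / Technique: Cy5 fluorescence / Replication: singlicate / Evaluation: % inhibition of end-to-start signal ratio versus controls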
HCV core dimer = HCV core protein dimerization inhibition. TR-FRET GST/Flag-core106 dimerization, 1536-well. inhibition, % at 5 µM. AID 1899. 300,000 tested, 0.33% active;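 active = inhibition above the mean of all tested compounds plus 3 SD, set per screening campaign, cut at about 45% in these data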
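Material: Tagged HCV core106 pair (GST and Flag) | Amount: GST-core106 13.5 nM, Flag-core106 17 nM | Medium: KF-containing HEPES buffer, pH 7.45, DTT, CHAPS, BSA | Reagent: Eu donor and XL665 acceptor anti-tag antibodies | Schedule: 4 h at 22.5 °C | Technique: Time-resolved FRET, ex 340 nm, em 617 and 671 nm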
PABP FP inh = PABP-poly(A) binding inhibition; P11940; PABP-poly(A) RNA binding, fluorescence polarization; inhibition, % at 35 µM; 290,000 tested, 1% active; AID 2014;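 also: calls also rest on retests at 20 µM and on dose response follow-up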
Target sequence (P11940 whole entry, looked up): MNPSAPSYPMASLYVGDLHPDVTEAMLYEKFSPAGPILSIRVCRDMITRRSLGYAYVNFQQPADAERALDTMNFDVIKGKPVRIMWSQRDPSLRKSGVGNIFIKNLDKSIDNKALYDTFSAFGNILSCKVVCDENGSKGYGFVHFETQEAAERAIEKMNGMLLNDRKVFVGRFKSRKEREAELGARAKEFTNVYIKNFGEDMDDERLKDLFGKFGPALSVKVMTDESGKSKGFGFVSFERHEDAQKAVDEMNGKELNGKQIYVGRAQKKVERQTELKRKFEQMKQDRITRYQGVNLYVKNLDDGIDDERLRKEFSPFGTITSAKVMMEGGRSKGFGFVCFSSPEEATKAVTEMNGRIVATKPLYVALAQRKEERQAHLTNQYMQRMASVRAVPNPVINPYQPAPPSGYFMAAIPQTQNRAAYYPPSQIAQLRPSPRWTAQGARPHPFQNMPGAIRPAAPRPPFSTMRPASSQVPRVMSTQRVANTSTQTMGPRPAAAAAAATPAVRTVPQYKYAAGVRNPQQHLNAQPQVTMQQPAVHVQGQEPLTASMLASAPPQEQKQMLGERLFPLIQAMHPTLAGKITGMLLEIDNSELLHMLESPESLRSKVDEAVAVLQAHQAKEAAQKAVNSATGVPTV
FID counter = counter-screen for HCV NS3 helicase inhibitors: DNA intercalator displacement. DNA fluorescent intercalator displacement, fluorescence. inhibition, % at 7.9 µM. 290,000 tested, 0.17% active. AID 1845; in the data active = inhibition above about 37%;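 also: higher means more ethidium bromide displaced from hairpin DNA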
MLLE-PAM2 inh = inhibitors of microRNA-mediated deadenylation, human PABP1 MLLE binding; P11940; GST-MLLE / FITC-PAM2 fluorescence polarization; inhibition, % at 20 µM; 360,000 tested, 0.36% active; AID 588489; in the data active = inhibition above about 35%, passing the limit was not always enough
eIF4H FP inh = inhibitors of RNA binding by human eIF4H; 290,000 tested, 0.94% active; Q15056; inhibition, % at 35 µM; eIF4H fluorescence polarization binding assay;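 also: calls also rest on retests at 20 µM and on dose response follow-up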
Large screens that a line does not name were inactive. Unless noted, no rule for the calls is given here.

COc1ccc(NC(=S)NCc2ccc(S(N)(=O)=O)cc2)c(OC)c1	eIF4H FP inh active
Nc1ccc(S(=O)(=O)Nc2nc3ccccc3o2)cc1	PABP FP inh 29.0, eIF4H FP inh 55.2
CC(=O)Nc1ccc(NC(=S)NC(=O)c2ccc([N+](=O)[O-])cc2)cc1	MLLE-PAM2 inh 40.2
COc1ccc(NC(=S)Nc2nc(CC(=O)Nc3ccccc3OC)cs2)cc1	none
Cc1ccc(-c2c(C#N)c(N)nc3c2CCCCC3)o1	PABP FP inh 85, eIF4H FP inh 63
CN(C1CCCCC1)S(=O)(=O)c1ccc(NC(=S)NC(=O)c2cccs2)cc1	MLLE-PAM2 inh 42.8
O=C(C[n+]1ccccc1)Nc1ccc(Oc2ccccc2)cc1	FID counter 36.7
CCN1CCN(c2c(/C=C3\SC(=S)N(Cc4ccco4)C3=O)c(C)c(C#N)c(=O)n2C)CC1	PABP FP inh 53.3, eIF4H FP inh inconclusive
COc1ccc2c(c1)CC/C(=C\Nc1ccc3c(c1)OCO3)C2=O	PABP FP inh 57.9, eIF4H FP inh 65.9
CCOC(=O)C1(C)CCN1C(=O)c1cccc(C#N)c1 (stereo unspecified)	none (no result: HCV NS3 hel inh, HCV core dimer, PABP FP inh, FID counter, eIF4H FP inh)
COc1cccc(CC2(CO)CCCN(Cc3sc(N4CCCC4)nc3Cl)C2)c1 (stereo unspecified)	PABP FP inh 23.1, eIF4H FP inh 55.9
Cc1cc(=O)[nH]c(SCC(=O)Nc2ccc(S(N)(=O)=O)cc2)n1	PABP FP inh active, eIF4H FP inh 62.8
CN(C)S(=O)(=O)c1ccc(C(=O)Nc2nc(-c3cc4ccccc4o3)cs2)cc1	none
C=C(C)C(=O)Nc1cccc(C2=NOC3(C2)C[C@@H](C(N)=O)N(C(=O)/C(C)=C/C)C3)c1 (stereo partly specified)	PABP FP inh 58, eIF4H FP inh 83 (no result: HCV NS3 hel inh, FID counter)
Cc1ccccc1NC(=O)CN1C(=O)S/C(=C\c2ccc(-c3cc(C(=O)O)ccc3C)o2)C1=O	PABP FP inh inconclusive, eIF4H FP inh inconclusive (no result: HCV core dimer)
COc1cc(C(=O)Nc2nnc(Cc3ccccc3)s2)cc(OC)c1OC	none (no result: HCV core dimer)
CCCCN1C(=O)/C(=C2\SC(N3CCCCC3)=NC2=O)c2ccccc21	MLLE-PAM2 inh 40
O=C(CSc1ccsc1[N+](=O)[O-])Nc1cc(F)ccc1F	none (no result: HCV core dimer)
O=C(C[n+]1cccc2ccccc21)c1ccc(Cl)cc1	PABP FP inh 23
c1ccc(Cn2c(SCc3nc4ccccc4s3)nnc2-c2ccco2)cc1	HCV core dimer 50
NC(=S)N/N=C/c1ccc(-c2ccc([N+](=O)[O-])cc2)o1	HCV core dimer 50
Cc1ccc(NC(=O)CN2C(=O)S/C(=C/c3ccc(-c4cc(C(=O)O)ccc4C)o3)C2=O)cc1C	PABP FP inh 54
O=C(CC1S/C(=N/N=C/c2cccs2)NC1=O)Nc1ccc(Cl)cc1 (stereo unspecified)	none
Oc1c(N=Nc2nn[nH]n2)ccc2ccccc12	MLLE-PAM2 inh 46.9 (no result: HCV NS3 hel inh, HCV core dimer, PABP FP inh, FID counter, eIF4H FP inh)
CCOc1ccc(S(=O)(=O)N(C)CC(=O)N2CCN(CC)CC2)cc1	none
Cc1onc(-c2ccccc2)c1C(=O)N/N=C/c1cccc(O)c1	none
O=C(COc1ccc(CNC[C@H]2O[C@@H](n3ccc(=O)[nH]c3=O)[C@H](O)[C@@H]2O)cc1)Nc1ccccn1	none (no result: HCV NS3 hel inh, HCV core dimer, PABP FP inh, FID counter, eIF4H FP inh)
CC[n+]1c(C)sc2c3ccsc3ccc21	none
CCC1CCCCN1CCCNC(=O)c1ccc(CS(=O)(=O)c2ccccc2OC)o1 (stereo unspecified)	none
COc1cc(C(=O)COC(=O)c2cnc(C)cn2)ccc1OC(F)F	none
CCOC(=O)N1CCN(CC(O)COCCC23CC4CC(CC(C4)C2)C3)CC1 (stereo unspecified)	none
COc1cccc(/C=C2\C(=O)C(=O)c3ccccc32)c1	MLLE-PAM2 inh 37.8
COCCOC(=O)C1=C(C)NC(=O)NC1c1c(Cl)nc2c(C)cccn2c1=O (stereo unspecified)	none (no result: MLLE-PAM2 inh)
O=C(O)c1ccccc1-c1ccc(/C=c2\sc3nc4cc(Br)cnc4n3c2=O)o1	PABP FP inh 50.6, eIF4H FP inh 77.4
COC(=O)N(C)C[C@H]1OCc2cnnn2CCCC(=O)N([C@H](C)CO)C[C@H]1C	none (no result: HCV NS3 hel inh, HCV core dimer, PABP FP inh, FID counter, eIF4H FP inh)
COC(=O)c1ccccc1NC(=O)CSc1nc(O)c(-c2ccccc2)c(=O)[nH]1	none
Cc1ccc(C)n1-c1sccc1C(=O)O	MLLE-PAM2 inh 45 (no result: HCV core dimer)
O=C(O)COc1ccccc1C=NNC(=O)c1ccccc1NS(=O)(=O)c1cccs1	none (no result: HCV NS3 hel inh, HCV core dimer, PABP FP inh, FID counter, eIF4H FP inh)
Cc1ccc(C)c(NC(=O)CN(C)C(=O)CSC(C)C(=O)Nc2cc(C)on2)c1 (stereo unspecified)	none
CC1=CC(C#N)(C#N)C(C#N)(C#N)C(c2ccccc2)N1 (stereo unspecified)	PABP FP inh 102.1, eIF4H FP inh 102.4 (no result: MLLE-PAM2 inh)
CCn1c(C)c(C(C)=O)c(N2CCN(C(c3ccccc3)c3ccccc3)CC2)nc1=S	none
COc1ccc(CCC(=O)Nc2ccc(S(=O)(=O)NC3=NCCCCC3)cc2)cc1	none (no result: HCV NS3 hel inh, HCV core dimer, PABP FP inh, FID counter, eIF4H FP inh)
Nc1ccc(O)cc1C(=O)OCC(=O)C12CC3CC(CC(C3)C1)C2	PABP FP inh 52, eIF4H FP inh 68
COc1ccc(C2C(C#N)=C(N)OC3=C2C(=O)CC(C)(C)C3)c([N+](=O)[O-])c1OC (stereo unspecified)	MLLE-PAM2 inh 45
CC1CC(C)CN(CC(=O)N2CCc3[nH]c4ccccc4c3C2)C1 (stereo unspecified)	PABP FP inh 106, eIF4H FP inh 126
O=C(C1=C(O)C(=O)N(c2ncccn2)C1c1ccc(Cl)c(Cl)c1)c1ccco1 (stereo unspecified)	none
CCOc1cc(/C=C2\SC(=Nc3ccc(F)cc3)N(c3ccc(F)cc3)C2=O)ccc1OCC(=O)O	FID counter 44 (no result: MLLE-PAM2 inh)
Cc1ccc(N(CC(=O)NC2CCCCC2)C(=O)CCCC(=O)Nc2ccccn2)cc1	PABP FP inh 69, eIF4H FP inh 79
Cc1ccc(-n2c(-c3ccco3)nc3nc4ccccc4nc32)cc1F	none
CCCOc1ccc(N)cc1N	PABP FP inh 102, eIF4H FP inh 79
CCOc1ncccc1C(=O)Nc1cc2c(cc1Br)OCCO2	none (no result: HCV NS3 hel inh, HCV core dimer, PABP FP inh, FID counter, eIF4H FP inh)
COC(=O)c1ccc(CSc2ncnc3c2sc2nc(N4CCOCC4)c4c(c23)CCCC4)o1	HCV core dimer 66 (no result: PABP FP inh, eIF4H FP inh)
CN(C)c1cc2c3ccccc3n(C)c2cc1N	MLLE-PAM2 inh 64.5 (no result: HCV NS3 hel inh, HCV core dimer, PABP FP inh, FID counter, eIF4H FP inh)
CCOC(=O)N/N=C\c1ccc([N+](=O)[O-])o1	none
O=C(OCc1nc2ccccc2s1)c1ccc([N+](=O)[O-])o1	none
CSc1ccc(C2Nc3cccc4cccc(c34)N2)cc1	PABP FP inh 26, eIF4H FP inh 90
O=C(OCC(=O)c1ccc(Cl)s1)c1cnccn1	HCV core dimer 53.8
